Measurements: ChEMBL document CHEMBL1124639, “Synthesis and in vitro pharmacology of arpromidine and related phenyl(pyridylalkyl)guanidines, a potential new class of positive inotropic drugs” (J Med Chem, 1989)

Key:
[1] = molecular target: Histamine H2 receptor (Cavia porcellus) (UniProt P47747); assay: Histamine H2 receptor agonistic activity (as a measure of agonism) at the isolated right atrium of guinea pig, activity relative to histamine.; assay type: functional, tissue-based; settings: Cardiac atrium
Sequence of Histamine H2 receptor (Cavia porcellus) (P47747 whole entry, the tested form may be a part): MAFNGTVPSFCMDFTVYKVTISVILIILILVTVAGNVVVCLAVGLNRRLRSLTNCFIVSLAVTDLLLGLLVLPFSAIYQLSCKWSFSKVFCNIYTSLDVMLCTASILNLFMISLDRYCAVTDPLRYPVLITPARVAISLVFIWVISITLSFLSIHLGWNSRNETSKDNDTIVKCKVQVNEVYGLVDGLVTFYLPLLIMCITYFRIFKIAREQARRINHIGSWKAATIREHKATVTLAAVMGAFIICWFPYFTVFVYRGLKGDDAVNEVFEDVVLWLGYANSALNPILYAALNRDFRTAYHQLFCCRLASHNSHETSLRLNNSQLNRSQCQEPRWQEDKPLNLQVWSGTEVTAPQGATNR
Outline: (§1)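 Spontaneously beating isolated guinea pig right atrium with a positive chronotropic read-out. Cumulative concentration-response curves were run against histamine dihydrochloride as the standard. Incubation after each concentration was usually 25 min, adjusted until equilibrium. H2 selectivity was checked with cimetidine (10 µM and 1 µM) and metoprolol (1 µM). Potency relative to histamine = 1 was calculated from mean pD2 values.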

[2] = molecular target: Histamine H2 receptor (Cavia porcellus) (UniProt P47747); assay: Potency relative to histamine calculated from mean pD2 value in guinea pig right atrium.; assay type: functional, tissue-based; settings: Cardiac atrium; outline: as §1
[3] = molecular target: Histamine H2 receptor (Cavia porcellus) (UniProt P47747); assay: Histamine H2 receptor agonism relative to histamine on isolated guinea pig right atrium; assay type: functional, tissue-based; settings: Cardiac atrium; outline: as §1
Histamine H1 receptor = Histamine H1 receptor (Cavia porcellus, UniProt P31389); assay: Antagonist activity at histamine H1 receptor against histamine in isolated ileum of guinea pig.; assay type: functional, tissue-based; settings: read-out: pA2 (converted)
Sequence of Histamine H1 receptor (P31389 whole entry): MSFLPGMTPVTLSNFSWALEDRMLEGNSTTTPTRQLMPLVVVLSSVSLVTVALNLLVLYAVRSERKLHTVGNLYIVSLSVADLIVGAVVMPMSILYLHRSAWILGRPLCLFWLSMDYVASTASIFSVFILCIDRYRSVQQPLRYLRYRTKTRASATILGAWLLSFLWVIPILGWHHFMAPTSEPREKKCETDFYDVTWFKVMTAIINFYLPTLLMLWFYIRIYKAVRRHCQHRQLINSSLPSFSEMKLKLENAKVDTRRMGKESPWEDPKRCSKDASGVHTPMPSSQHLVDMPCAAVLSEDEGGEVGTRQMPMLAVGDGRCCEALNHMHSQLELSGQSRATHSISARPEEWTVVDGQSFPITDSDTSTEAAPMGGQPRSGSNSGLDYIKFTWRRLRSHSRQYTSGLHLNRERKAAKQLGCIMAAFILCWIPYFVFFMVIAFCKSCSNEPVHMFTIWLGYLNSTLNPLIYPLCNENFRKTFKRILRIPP
Outline: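 Isolated guinea pig ileum contracted by histamine, with histamine dihydrochloride as the standard agonist in cumulative dose-response curves. pA2 was derived. For compounds that depressed the histamine maximum at 10 µM, -log KB was taken at 3 µM antagonist from log(DR-1) = log[ant.] - log KB.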

[4] = molecular target: Histamine H2 receptor (Cavia porcellus) (UniProt P47747); assay: Intrinsic activity (as a measure of agonism) on electrically stimulated papillary muscle of guinea pig; assay type: functional, tissue-based; settings: Muscle tissue
Outline: (§2)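 Isolated right-ventricular papillary muscle from guinea pig, electrically paced at 1 Hz with 1 ms pulses, in Krebs-Henseleit solution gassed with O2/CO2 95:5 at 32.5 °C. Compounds were tested as hydrohalide salts. Cumulative concentration-response curves of contractile force were run against histamine as the standard agonist. […] relative potency were taken from pD2, with histamine maximum = 1.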

[5] = molecular target: Histamine H2 receptor (Cavia porcellus) (UniProt P47747); assay: Agonistic activity relative to histamine on electrically stimulated papillary muscle of guinea pig; assay type: functional, tissue-based; settings: Muscle tissue; outline: as §2
Cavia porcellus [6] = organism: Cavia porcellus; assay: Increase in heart rate with maximal inotropic response in isolated perfused guinea pig heart; assay type: functional; parameters: unit not given beside the values
Outline: (§3)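 Langendorff-perfused isolated guinea pig heart. Compounds were given as a bolus injected into the perfusion stream, with impromidine as reference. Net increases in LV dp/dtmax, heart rate and coronary flow were expressed against impromidine = 100% in a control group (n = 6 each). Relative potency was taken from molar ED50 ratios versus impromidine = 100%.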

Cavia porcellus [7] = organism: Cavia porcellus; assay: Chronotropic effect assessed from maximal increase in delta LV (dp/dtmax) in isolated perfused guinea pig heart; assay type: functional; settings: in the assay text read “Inotropic effect” for “Chronotropic effect”; outline: as §3
Cavia porcellus [8] = organism: Cavia porcellus; assay: Increase in coronary flow with maximal inotropic response in isolated perfused guinea pig heart; assay type: functional; parameters: unit not given beside the values; outline: as §3
Cavia porcellus [9] = organism: Cavia porcellus; assay: Relative potency with impromidine (100%) in isolated perfused guinea pig heart; assay type: functional; outline: as §3

| SMILES | Intrinsic activity [1] | Relative potency [2] | pD2 [3] | Kb (Histamine H1 receptor) [nM] | Intrinsic activity [4] | pD2 [5] | Delta heart rate (Cavia porcellus [6]) | Delta LV (Cavia porcellus [7]) | Delta coronary flow (Cavia porcellus [8]) | Relative potency (Cavia porcellus [9]) |
| --- | --- | --- | --- | --- | --- | --- | --- | --- | --- | --- |
| N/C(=N\CCC(c1cccc([N+](=O)[O-])c1)c1ccccn1)NCCCc1c[nH]cn1 (configuration not stated) | 0.9 | 8.1 | 6.91 | 1700 |  |  |  |  |  |  |
| N=C(NCCCc1c[nH]cn1)NCCC(c1cccc(F)c1)c1ccccn1 (configuration not stated) | 1 | 75.9 | 7.88 | 158 | 0.5 | 7.79 |  |  |  |  |
| N=C(NCCCc1c[nH]cn1)NCCC(c1ccc(F)cc1)c1ccccn1 (configuration not stated) [ARPROMIDINE] | 1 | 102 | 8.01 |  | 0.8 | 7.94 | 57 | 97 | 143 | 146 |
| N=C(NCCCc1c[nH]cn1)NCCC(c1ccccn1)c1ccccc1F (configuration not stated) | 1 | 28.8 | 7.46 | 437 |  |  |  |  |  |  |
| N=C(NCCCc1c[nH]cn1)NCCCC(c1ccccc1)c1ccccn1 (configuration not stated) | 1 | 4.1 | 6.61 |  |  |  |  |  |  |  |
| N=C(NCCCc1c[nH]cn1)NCCC(Cc1ccccc1)c1ccc(F)cc1 (configuration not stated) | 0.8 | 1.5 | 6.17 | 141 |  |  |  |  |  |  |
| N=C(NCCCc1c[nH]cn1)NCCC(c1cc(Cl)cc(Cl)c1)c1ccccn1 (configuration not stated) | 1 | 23.4 | 7.37 | 43.7 |  |  |  |  |  |  |
| CN(CCC(c1ccc(F)cc1)c1ccccn1)C(=N)NCCCc1c[nH]cn1 (configuration not stated) | 0.8 | 0.25 | 5.4 | 1100 |  |  |  |  |  |  |
| N=C(NCCCc1c[nH]cn1)NCCC(c1cc(F)cc(F)c1)c1ccccn1 (configuration not stated) | 1 | 112 | 8.05 | 275 | 0.8 | 7.91 | 79 | 129 | 182 | 244 |
| N=C(NCCCc1c[nH]cn1)NCCC(c1ccc(F)cc1)c1cccnc1 (configuration not stated) | 1 | 123 | 8.09 |  | 0.8 | 7.91 |  |  |  |  |
| NC(=NCCC(c1ccc(F)cc1)c1ccccn1)NCCCc1cnc[nH]1 (configuration not stated) [ARPROMIDINE] |  |  |  | 22.4 |  |  |  |  |  |  |
| N=C(NCCCc1c[nH]cn1)NCCCC(c1ccc(F)cc1)c1ccccn1 (configuration not stated) | 0.9 | 7.4 | 6.87 | 46.8 |  |  |  |  |  |  |
| Cc1ccc(C(CC/N=C(\N)NCCCc2c[nH]cn2)c2ccccn2)cc1 (configuration not stated) | 1 | 51.3 | 7.71 | 148 | 1 | 7.15 | 77 | 96 | 59 | 138 |
| N=C(NCCCc1c[nH]cn1)NCCSC(c1ccccc1)c1ccccn1 (configuration not stated) | 1 | 4 | 6.6 |  |  |  |  |  |  |  |
| N/C(=N\CCC(c1cccc(N)c1)c1ccccn1)NCCCc1c[nH]cn1 (configuration not stated) | 0.9 | 24 | 7.38 | 851 |  |  |  |  |  |  |
| N=C(NCCCc1c[nH]cn1)NCCC(c1ccccc1)c1ccc(Cl)c(Cl)c1 (configuration not stated) | 1 | 28.8 | 7.46 | 195 | 0.6 | 6.03 |  |  |  |  |
| N=C(NCCCc1c[nH]cn1)NCCC(c1ccccn1)c1ccccn1 | 1 | 7.9 | 6.9 | 389 |  |  |  |  |  |  |
| N=C(NCCCc1c[nH]cn1)NCC(c1ccccc1)c1ccccn1 (configuration not stated) | 1 | 2.2 | 6.35 | 3310 |  |  |  |  |  |  |
| N=C(NCCCc1c[nH]cn1)NCCC(c1cccc(C(F)(F)F)c1)c1ccccn1 (configuration not stated) | 1 | 26.9 | 7.43 | 525 | 0.7 | 7.44 |  |  |  |  |
| Cc1[nH]cnc1CSCCNC(=N)NCCCc1c[nH]cn1 [IMPROMIDINE] |  |  |  |  |  |  | 100 | 100 | 100 | 100 |
| N=C(NCCCc1c[nH]cn1)NCCC(c1ccc(Cl)cc1)c1ccccn1 (configuration not stated) | 1 | 69.2 | 7.84 | 77.6 | 0.8 | 7.39 | 62 | 91 | 103 | 90 |
| COc1ccc(C(CC/N=C(\N)NCCCc2c[nH]cn2)c2ccccn2)cc1 (configuration not stated) | 1 | 27.5 | 7.44 | 269 | 0.5 | 7 |  |  |  |  |
| N=C(NCCCc1c[nH]cn1)NCCC(c1ccc(Br)cc1)c1ccccn1 (configuration not stated) | 1 | 30.2 | 7.48 | 120 | 0.4 | 6.97 | 101 | 93 | 155 | 61 |
| N=C(NCCCc1c[nH]cn1)NCCC(c1ccccn1)c1ccc(Cl)cc1Cl (configuration not stated) | 0.9 | 52.5 | 7.72 | 288 |  |  |  |  |  |  |
| N/C(=N\CCC(O)(c1ccc(F)cc1)c1ccccn1)NCCCc1c[nH]cn1 (configuration not stated) | 0.9 | 26.3 | 7.42 | 115 |  |  |  |  |  |  |
| N=C(NCCCc1c[nH]cn1)NCCC(c1ccccc1)c1ccc(F)cc1 (configuration not stated) | 1 | 53.7 | 7.73 | 34.7 | 0.7 | 7.45 |  |  |  |  |
| N=C(NC/C=C(\c1ccc(F)cc1)c1ccccn1)NCCCc1c[nH]cn1 | 1 | 29.5 | 7.47 | 347 |  |  |  |  |  |  |
| N=C(NCCCc1c[nH]cn1)NCCC(c1cccc(Cl)c1)c1ccccn1 (configuration not stated) | 1 | 87.1 | 7.94 |  | 0.6 | 7.71 | 96 | 103 | 79 | 199 |
| N=C(NCCCc1c[nH]cn1)NCCC(c1ccccn1)c1cccs1 (configuration not stated) | 1 | 14.5 | 7.16 | 45.7 |  |  |  |  |  |  |
| N=C(NCCCc1c[nH]cn1)NCCC(c1ccc(C(F)(F)F)cc1)c1ccccn1 (configuration not stated) | 0.9 | 57.5 | 7.76 | 282 | 0.9 | 7.23 |  |  |  |  |
